Data on eight molecules can be found in publication PMC10449099 (The Journal of Pharmacology and Experimental Therapeutics, 2023).

Data set [1] concerns the target hKir6.1[V65M]/hSUR2B (Homo sapiens, UniProt O60706+Q15842, V65M). Description: Thallium flux assay, Kir6.1[V65M] stable cells. Type of data set: cell-based. The settings on record: for activation of Tl influx by KCO: KCOs at presumably maximal concentrations, compared with WT.
Data set [2] has as its target hKir6.1/hSUR2B[R1154Q] (Homo sapiens, UniProt O60706+Q15842, R1154Q). Kind of data set: Thallium flux assay, SUR2B[R1154Q] stable cells. The format is cell-based. The following applies: KCOs at presumably maximal concentrations. In outline: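 Doxycycline-induced stable HEK293 cells on poly-L-lysine were loaded 1 h with Fluozin-2 in HBSS. […] Ex 485/em 528 nm was read every 2 s for 2 min, with Tl+ added at 20 s. Blank-subtracted, pre-Tl-normalized traces were fit single-exponentially, giving initial rate at t=0; n = 3–4.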

For data set [3], the target named is T1, WT hKir6.1/hSUR2B (Homo sapiens, UniProt O60706+Q15842). Type of data set: cell-based. The following applies: for activation of Tl influx by KCO: KCOs at presumably maximal concentrations.
For data set [4], the target named is T1, WT hKir6.1/hSUR2B. Kind of data set: DiBAC4. Type of data set: cell-based. The following applies: WT cells. In outline:
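WT hKir6.1/hSUR2B and untransfected landing-pad HEK293 cells were loaded ≥30 min with 3 μM DiBAC4(3) in 1 mM K+ buffer. […] Background-subtracted mean cell fluorescence was normalized to untreated cells, n = 4–6. K conductance was estimated with a simplified Goldman-Hodgkin-Katz equation.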

The target in data set [5] is hKir6.1[C176S]/hSUR2B (Homo sapiens, UniProt O60706+Q15842, C176S). Description: Thallium flux assay, Kir6.1[C176S] stable cells. Type of data set: cell-based.
Data set [6] concerns the target hKir6.1[A46V]/hSUR2B (Homo sapiens, UniProt O60706+Q15842, A46V). Kind of data set: Thallium flux assay, Kir6.1[A46V] stable cells. The format is cell-based.
The target of data set [7] is WT Kir6.1/SUR2B channels (Homo sapiens, UniProt O60706+Q15842). Kind of data set: Whole-cell patch-clamp, stably transfected WT channels. The settings on record: Vm -60 mV. Type of data set: cell-based. (In general: The patch-clamp technique gives a direct electrical read-out from membranes.)
Data set [8] deals with hKir6.1/hSUR2B with hSUR2B mutations (A478V, indel1055, R1154Q, R1154W). Description: Thallium flux assay, all cell lines with hSUR2B mutations. Type of data set: cell-based, human. The following applies: all hSUR2B mutant cell lines. In outline:
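Doxycycline-induced stable hKir6.1/hSUR2B-mutant HEK293 cells on poly-L-lysine were loaded 1 h with Fluozin-2 in HBSS. […] Ex 485/em 528 nm was read every 2 s for 2 min, with Tl+ added at 20 s. Blank-subtracted traces normalized to pre-Tl fluorescence were fit with a single exponential; initial rate was the derivative at t=0.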

For data set [9], the target named is hKir6.1[E189K]/hSUR2B (Homo sapiens, UniProt O60706+Q15842, E189K). Kind of data set: Thallium flux assay, Kir6.1[E189K] stable cells. Type of data set: cell-based.
In data set [10] the target is Kir6.1/SUR2B[R1154Q] mutant channels (Homo sapiens, UniProt O60706+Q15842, R1154Q). Kind of data set: Whole-cell patch-clamp, stably transfected R1154Q mutant channels. Type of data set: cell-based.
In data set [11] the target is hKir6.1[D338E]/hSUR2B (Homo sapiens, UniProt O60706+Q15842, D338E). Description: Thallium flux assay, Kir6.1[D338E] stable cells. Type of data set: cell-based.
For data set [12], the target named is hKir6.1[A46V] (Homo sapiens, UniProt O60706+Q15842, A46V). Kind of data set: DiBAC4. The format is cell-based. The following applies: basal activity without KCO. In outline:
(§1)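 Stable landing-pad HEK293 lines expressing hKir6.1/hSUR2B mutants were induced with doxycycline (4 μg/ml) and grown 1 day on poly-L-lysine. Cells were washed in low-K buffer (1 mM KCl, HEPES, pH 7.4), then incubated ≥30 min with 3 μM DiBAC4(3) plus blocker (glibenclamide, repaglinide or PNU37883A), without opener. Cells were segmented by red fluorescence, background-subtracted and mean-intensity averaged over duplicate images.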

The test system of data set [13] is hSUR2B mutations (A478V, R1154Q, indel1055). Description: DiBAC4. Type of data set: cell-based, human. The following applies: for reversal of mutation-caused hyperpolarization by inhibitor: basal activity without KCO, hSUR2B A478V, R1154Q, indel1055. In outline:
as §1

For data set [14], the system named is hKir6.1 mutations, particularly V65M, C176S and E189K. Description: DiBAC4. The settings on record: for sensitivity of mutation-caused hyperpolarization to reversal by inhibitor: basal activity without KCO, hKir6.1 mutations, particularly V65M, C176S, E189K. Type of data set: cell-based, human. In outline:
as §1

Data set [15] relates to gastric motility. The following applies: ref York et al., 2020; cited from earlier work.
The test system of data set [16] is SUR2[A478V] mice. The settings on record: ref McClenaghan et al., 2020b; cited from earlier work.
Data set [17] deals with hSUR2B[R1154W] (Homo sapiens, UniProt O60706+Q15842, R1154W). Kind of data set: DiBAC4. The settings on record: basal activity without KCO. Type of data set: cell-based. In outline:
as §1

In data set [18] the test system is cardiac function. The following applies: ref Humphrey et al., 1996; cited from earlier work.
The target of data set [19] is Kir6.1[D338E] (Homo sapiens, UniProt O60706+Q15842, D338E). Description: DiBAC4. Type of data set: cell-based. The settings on record: basal activity without KCO; printed hKir6.1[G338E].
Setting [20] is: most SUR2B CS mutations, basal activity.

hKir6.1/hSUR2B[R1154Q], sequence (Q15842 whole entry): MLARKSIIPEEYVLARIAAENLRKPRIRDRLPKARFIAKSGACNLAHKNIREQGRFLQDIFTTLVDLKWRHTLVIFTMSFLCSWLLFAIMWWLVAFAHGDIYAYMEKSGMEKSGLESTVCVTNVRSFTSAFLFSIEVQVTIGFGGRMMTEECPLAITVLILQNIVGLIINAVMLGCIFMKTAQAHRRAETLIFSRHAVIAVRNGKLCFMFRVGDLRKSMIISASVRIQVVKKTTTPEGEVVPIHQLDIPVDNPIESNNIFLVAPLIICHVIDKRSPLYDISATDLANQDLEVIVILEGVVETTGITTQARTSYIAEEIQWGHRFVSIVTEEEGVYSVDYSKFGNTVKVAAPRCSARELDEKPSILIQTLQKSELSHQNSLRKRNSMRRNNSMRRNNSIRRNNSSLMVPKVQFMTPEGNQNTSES
hKir6.1/hSUR2B[R1154Q], sequence (O60706 1-1549 isoform O60706-2 R1154Q): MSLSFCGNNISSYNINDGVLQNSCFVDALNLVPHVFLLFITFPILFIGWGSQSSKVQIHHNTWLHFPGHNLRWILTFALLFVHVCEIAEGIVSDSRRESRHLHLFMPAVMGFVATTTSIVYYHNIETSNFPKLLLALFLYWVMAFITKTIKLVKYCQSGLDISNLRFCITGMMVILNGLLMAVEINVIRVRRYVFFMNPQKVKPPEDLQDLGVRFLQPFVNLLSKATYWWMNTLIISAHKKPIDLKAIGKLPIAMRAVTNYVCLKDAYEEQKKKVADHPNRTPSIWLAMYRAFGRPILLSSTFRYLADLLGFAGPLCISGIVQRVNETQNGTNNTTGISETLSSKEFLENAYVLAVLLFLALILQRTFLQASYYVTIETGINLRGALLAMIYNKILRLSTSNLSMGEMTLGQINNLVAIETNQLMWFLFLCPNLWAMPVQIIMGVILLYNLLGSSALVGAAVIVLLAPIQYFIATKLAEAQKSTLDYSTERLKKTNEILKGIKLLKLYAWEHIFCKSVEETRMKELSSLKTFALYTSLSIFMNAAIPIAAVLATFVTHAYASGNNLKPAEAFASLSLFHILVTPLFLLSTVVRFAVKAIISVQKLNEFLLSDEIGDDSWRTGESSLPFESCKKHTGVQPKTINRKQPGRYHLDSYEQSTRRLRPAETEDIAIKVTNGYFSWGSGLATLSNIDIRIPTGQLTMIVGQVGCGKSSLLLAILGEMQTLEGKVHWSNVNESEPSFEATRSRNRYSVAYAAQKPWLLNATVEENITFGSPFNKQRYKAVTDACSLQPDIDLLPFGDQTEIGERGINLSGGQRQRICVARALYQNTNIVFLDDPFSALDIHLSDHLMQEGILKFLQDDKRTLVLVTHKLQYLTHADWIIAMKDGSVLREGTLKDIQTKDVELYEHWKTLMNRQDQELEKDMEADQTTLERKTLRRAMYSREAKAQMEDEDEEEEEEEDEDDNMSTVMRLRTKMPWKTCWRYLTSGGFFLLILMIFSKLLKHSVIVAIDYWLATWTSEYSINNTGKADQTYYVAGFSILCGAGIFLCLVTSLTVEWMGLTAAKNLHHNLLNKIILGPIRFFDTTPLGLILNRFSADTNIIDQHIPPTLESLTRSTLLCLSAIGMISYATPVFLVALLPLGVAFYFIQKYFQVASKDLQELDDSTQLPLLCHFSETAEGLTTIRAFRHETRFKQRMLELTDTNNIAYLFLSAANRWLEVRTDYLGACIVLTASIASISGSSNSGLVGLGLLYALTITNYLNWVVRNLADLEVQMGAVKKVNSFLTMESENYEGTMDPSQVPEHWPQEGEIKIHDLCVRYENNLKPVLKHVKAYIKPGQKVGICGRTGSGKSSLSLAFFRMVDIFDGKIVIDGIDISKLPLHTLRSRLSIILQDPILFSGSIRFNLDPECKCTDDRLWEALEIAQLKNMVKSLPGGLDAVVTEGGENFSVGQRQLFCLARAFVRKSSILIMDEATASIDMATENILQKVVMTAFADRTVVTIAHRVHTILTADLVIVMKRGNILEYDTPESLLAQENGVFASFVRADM
T1 sequence (Q15842 whole entry): as the sequence (Q15842 whole entry) above
T1 sequence (O60706 1-1549 isoform O60706-2): as the sequence (O60706 1-1549 isoform O60706-2 R1154Q) above, with Q1154R counted along it
hKir6.1[A46V], sequence (Q15842 whole entry A46V): as the sequence (Q15842 whole entry) above, with A46V counted along it
hKir6.1[A46V], sequence (O60706 1-1549 isoform O60706-2, stated change not applied): as the sequence (O60706 1-1549 isoform O60706-2 R1154Q) above, with Q1154R counted along it
hKir6.1[V65M]/hSUR2B, sequence (Q15842 whole entry V65M): as the sequence (Q15842 whole entry) above, with V65M counted along it
hKir6.1[V65M]/hSUR2B, sequence (O60706 1-1549 isoform O60706-2, stated change not applied): as the sequence (O60706 1-1549 isoform O60706-2 R1154Q) above, with Q1154R counted along it
hKir6.1[D338E]/hSUR2B, sequence (Q15842 whole entry D338E): as the sequence (Q15842 whole entry) above, with D338E counted along it
hKir6.1[D338E]/hSUR2B, sequence (O60706 1-1549 isoform O60706-2, stated change not applied): as the sequence (O60706 1-1549 isoform O60706-2 R1154Q) above, with Q1154R counted along it
hKir6.1[C176S]/hSUR2B, sequence (Q15842 whole entry C176S): as the sequence (Q15842 whole entry) above, with C176S counted along it
hKir6.1[C176S]/hSUR2B, sequence (O60706 1-1549 isoform O60706-2, stated change not applied): as the sequence (O60706 1-1549 isoform O60706-2 R1154Q) above, with Q1154R counted along it
hKir6.1[E189K]/hSUR2B, sequence (Q15842 whole entry E189K): as the sequence (Q15842 whole entry) above, with E189K counted along it
hKir6.1[E189K]/hSUR2B, sequence (O60706 1-1549 isoform O60706-2, stated change not applied): as the sequence (O60706 1-1549 isoform O60706-2 R1154Q) above, with Q1154R counted along it
Kir6.1/SUR2B[R1154Q] mutant channels, sequence (Q15842 whole entry): as the sequence (Q15842 whole entry) above
Kir6.1/SUR2B[R1154Q] mutant channels, sequence (O60706 1-1549 isoform O60706-2 R1154Q): as the sequence (O60706 1-1549 isoform O60706-2 R1154Q) above
hKir6.1[A46V]/hSUR2B, sequence (Q15842 whole entry A46V): as the sequence (Q15842 whole entry) above, with A46V counted along it
hKir6.1[A46V]/hSUR2B, sequence (O60706 1-1549 isoform O60706-2, stated change not applied): as the sequence (O60706 1-1549 isoform O60706-2 R1154Q) above, with Q1154R counted along it
WT Kir6.1/SUR2B channels, sequence (Q15842 whole entry): as the sequence (Q15842 whole entry) above
WT Kir6.1/SUR2B channels, sequence (O60706 1-1549 isoform O60706-2): as the sequence (O60706 1-1549 isoform O60706-2 R1154Q) above, with Q1154R counted along it
hSUR2B[R1154W], sequence (Q15842 whole entry): as the sequence (Q15842 whole entry) above
hSUR2B[R1154W], sequence (O60706 1-1549 isoform O60706-2 R1154W): as the sequence (O60706 1-1549 isoform O60706-2 R1154Q) above, with Q1154W counted along it
Kir6.1[D338E], sequence (Q15842 whole entry D338E): as the sequence (Q15842 whole entry) above, with D338E counted along it
Kir6.1[D338E], sequence (O60706 1-1549 isoform O60706-2, stated change not applied): as the sequence (O60706 1-1549 isoform O60706-2 R1154Q) above, with Q1154R counted along it

Turning to `O=C(NCCO[N+](=O)[O-])c1cccnc1` [nicorandil], the “activation of Tl influx by KCO” value in data set [1] (hKir6.1[V65M]) is “measurable activation”; in data set [2], “not activated”; in data set [3] (WT), “only activated by pinacidil and cromakalim”.
Regarding `CC1(C)Oc2ccc(C#N)cc2C(N2CCCC2=O)C1O` (centres unmarked) [cromakalim], the “activation of Tl influx by KCO” value in data set [1] (hKir6.1[V65M]) is given as “enhanced activation”; in data set [2], “not activated”; in [3] (WT), “activated”.
In the case of `CC(N/C(=N\C#N)Nc1ccncc1)C(C)(C)C` (centres unmarked) [pinacidil], the “channel activity at very high concentration of pinacidil” value in data set [1] (Kir6.1[V65M], 300 μM pinacidil) was “slightly decreased”. The “Hill coefficient, pinacidil activation” value was found to be 1.2 ± 0.0 in data set [1] (Kir6.1[V65M], fit with eq. 3); 1.2 ± 0.1 in data set [5] (Kir6.1[C176S], fit with eq. 3); 1.9 ± 0.2 in data set [6] (fit with eq. 3); 2.6 ± 1.0 in data set [3] (WT, fit with eq. 3); 1.3 ± 0.4 in [9] (Kir6.1[E189K], fit with eq. 3); 1.7 ± 0.1 in data set [11] (Kir6.1[D338E], fit with eq. 3). In addition, the “activation of Tl influx by KCO” value in data set [1] (hKir6.1[V65M]) is recorded as “enhanced activation”; in [2] it was “not activated”; in [3] (WT), “activated”. Also, the “DiBAC4(3) signal changes at 10 μM pinacidil” value in data set [4] (10 μM pinacidil) is “almost saturated”. The “effect on membrane potential (DiBAC4(3) fluorescence)” value in data set [4] (1 mM [K+]o) is on record as “dose-dependently hyperpolarized”. Besides, in data set [4] (1 mM [K+]o), the “potency of hyperpolarization, comparison” value is recorded as “more potent than diazoxide”. The “share of the DiBAC4(3) signal change that occurs at <3 μM pinacidil” value in data set [4] (<3 μM pinacidil, activation of <20% of maximal WT conductance) is approximately 80%. Moreover, in data set [5] (Kir6.1[C176S], Tl influx dose-response), the “maximum channel activity with pinacidil compared with WT” value is “much higher”. Moreover, the “increase of whole-cell current by pinacidil (IPin/IBasal)” value is approximately 150 fold in [7] and approximately 10 fold in data set [10] (Vm -60 mV). Also, the “pinacidil concentration at which Tl influx activation reached maximum” value in [3] (WT channels) is 100 µM. For the same molecule, in data set [8] (pinacidil 100 μM), the “response of Tl-influx rate to pinacidil activation” value was “essentially insensitive”.
In the case of `CC1=NS(=O)(=O)c2cc(Cl)ccc2N1` [diazoxide], the “activation of Tl influx by KCO” value in [1] (hKir6.1[V65M]) is recorded as “measurable activation”; in [2], “not activated”; in data set [3] (WT) it was “no effect”. Besides, the “concentrations generating clear KATP-dependent hyperpolarization signals” value in data set [4] (1 mM [K+]o) is recorded as “above 1 μM”. The “effect on membrane potential (DiBAC4(3) fluorescence)” value in [4] (1 mM [K+]o) was “dose-dependently hyperpolarized”.
For `CCOc1cc(CC(=O)N[C@@H](CC(C)C)c2ccccc2N2CCCCC2)ccc1C(=O)O` [repaglinide], the “reversal of mutation-caused hyperpolarization by inhibitor” value in data set [12] and in [13] was “readily reversed” in each case. For the same molecule, in data set [13] (setting [20]), the “block of basal activity compared with glibenclamide” value is recorded as “more effectively”. Also, the “sensitivity of mutation-caused hyperpolarization to reversal by inhibitor” value (from here on “sensitivity … by inhibitor”) in [14] is listed as “very poorly sensitive”.
Consider `COc1ccc(Cl)cc1C(=O)NCCc1ccc(S(=O)(=O)NC(=O)NC2CCCCC2)cc1` [glibenclamide], for which the “Hill coefficient, glibenclamide inhibition” value is given as 1.8 ± 0.8 in [1] (Kir6.1[V65M], 100 μM pinacidil, fit with eq. 4); 1.1 ± 0.5 in data set [5] (Kir6.1[C176S], 100 μM pinacidil, fit with eq. 4); 1.9 ± 0.3 in data set [6] (100 μM pinacidil, fit with eq. 4); 2.9 ± 6.0 in data set [3] (WT, 100 μM pinacidil, fit with eq. 4); 1.0 ± 0.2 in [9] (Kir6.1[E189K], 100 μM pinacidil, fit with eq. 4); 1.5 ± 0.4 in data set [11] (Kir6.1[D338E], 100 μM pinacidil, fit with eq. 4). For the same molecule, the “reversal of mutation-caused hyperpolarization by inhibitor” value in data set [12] and in data set [13] was “readily reversed” in each case. Also, the “glibenclamide concentration that effectively blocked basal activity” value in [13] (setting [20]) lay within 100 to 300 nM. Besides, in data set [13] (most SUR2 CS mutations), the “glibenclamide concentration that markedly inhibited” value was less than 100 nM. In data set [15], the “effect on gastric motility” value is listed as “restored gastric motility”. In data set [16], the “effect on CS-associated cardiovascular abnormalities” value is “reversed CS-associated cardiovascular abnormalities”. The figures for the “sensitivity … by inhibitor” value in data set [14] and in data set [17] were “very poorly sensitive” and “uniquely insensitive”, respectively. For the same molecule, the “glibenclamide sensitivity (IPin+Glib/IPin) compared with WT” value in [10] (pinacidil-activated current) is listed as “markedly reduced”.
In the case of `C=C[C@@]1(C)CC(=O)[C@]2(O)[C@@]3(C)[C@@H](O)CCC(C)(C)[C@@H]3[C@H](O)[C@H](OC(C)=O)[C@@]2(C)O1` [forskolin], the “Tl-influx rate with forskolin” value was “increased” in data set [1] (hKir6.1[V65M], 10 μM forskolin); “increased” in data set [5] (hKir6.1[C176S], 10 μM forskolin); “increased” in [9] (hKir6.1[E189K], 10 μM forskolin); “increased” in data set [11] (hKir6.1[D338E], 10 μM forskolin). Also, in data set [4] (10 μM forskolin), the “effect of forskolin on membrane potential (DiBAC4(3))” value is reported as “significant hyperpolarization”. Besides, the “Tl influx signal with forskolin” value in data set [3] (WT, 10 μM forskolin) is “failed to generate measurable”. Besides, the “response of Tl-influx rate to forskolin” value in [8] (10 μM forskolin) was “essentially insensitive”.
For `C1CCC(N=C(NC23CC4CC(CC(C4)C2)C3)N2CCOCC2)CC1.Cl` [PNU37883A], the “reversal of mutation-caused hyperpolarization by inhibitor” value in data set [12] and in [13] was “readily reversed” in each case. In addition, the “effects on cardiac function” value in data set [18] is on record as “Fatal effects”. Also, the “inhibition of basal Kir6.1 mutation activities, comparison” value in data set [14] (at saturating doses) is listed as “more effective than glibenclamide or repaglinide”. The figures for the “sensitivity … by inhibitor” value in data set [14] and in [19] were “very poorly sensitive” and “uniquely insensitive”, respectively.
